From ChEMBL document CHEMBL4819139, “Green synthesis of therapeutically active 1,3,4-oxadiazoles as antioxidants, selective COX-2 inhibitors and their in silico studies” (Bioorg Med Chem Lett, 2021)
Values after ≈ are worked out from the molar mass of the structure shown.

Legend:
[1] = Antioxidant activity assessed as DPPH free radical scavenging activity in iron free medium; assay type: functional
[2] = target: T1, Prostaglandin G/H synthase 2 (Homo sapiens, UniProt P35354); experiment: Inhibition of COX-2 (unknown origin)
T1 sequence (P35354 whole entry): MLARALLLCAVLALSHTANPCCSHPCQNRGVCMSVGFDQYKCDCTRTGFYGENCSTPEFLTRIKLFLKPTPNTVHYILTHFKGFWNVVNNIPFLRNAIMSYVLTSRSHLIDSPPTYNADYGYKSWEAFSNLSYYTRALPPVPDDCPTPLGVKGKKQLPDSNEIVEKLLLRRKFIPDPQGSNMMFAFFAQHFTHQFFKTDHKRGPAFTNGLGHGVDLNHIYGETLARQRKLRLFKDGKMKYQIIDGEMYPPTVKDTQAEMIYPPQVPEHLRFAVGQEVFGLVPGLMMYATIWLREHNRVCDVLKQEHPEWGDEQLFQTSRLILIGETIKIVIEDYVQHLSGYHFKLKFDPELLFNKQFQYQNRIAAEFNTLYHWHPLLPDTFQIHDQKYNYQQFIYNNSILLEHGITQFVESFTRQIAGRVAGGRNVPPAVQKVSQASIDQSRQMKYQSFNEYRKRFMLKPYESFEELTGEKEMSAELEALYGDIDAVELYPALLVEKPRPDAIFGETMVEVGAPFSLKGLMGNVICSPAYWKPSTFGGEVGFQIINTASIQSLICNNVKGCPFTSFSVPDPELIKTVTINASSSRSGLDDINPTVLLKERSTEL
Method in brief: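 Percent COX-2 inhibition was measured at several compound concentrations. Mefenamic acid served as the reference standard.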

[3] = target: Prostaglandin G/H synthase 1 (Homo sapiens, UniProt P23219); experiment: Inhibition of COX-1 (unknown origin)
Chain of Prostaglandin G/H synthase 1 (P23219 whole entry): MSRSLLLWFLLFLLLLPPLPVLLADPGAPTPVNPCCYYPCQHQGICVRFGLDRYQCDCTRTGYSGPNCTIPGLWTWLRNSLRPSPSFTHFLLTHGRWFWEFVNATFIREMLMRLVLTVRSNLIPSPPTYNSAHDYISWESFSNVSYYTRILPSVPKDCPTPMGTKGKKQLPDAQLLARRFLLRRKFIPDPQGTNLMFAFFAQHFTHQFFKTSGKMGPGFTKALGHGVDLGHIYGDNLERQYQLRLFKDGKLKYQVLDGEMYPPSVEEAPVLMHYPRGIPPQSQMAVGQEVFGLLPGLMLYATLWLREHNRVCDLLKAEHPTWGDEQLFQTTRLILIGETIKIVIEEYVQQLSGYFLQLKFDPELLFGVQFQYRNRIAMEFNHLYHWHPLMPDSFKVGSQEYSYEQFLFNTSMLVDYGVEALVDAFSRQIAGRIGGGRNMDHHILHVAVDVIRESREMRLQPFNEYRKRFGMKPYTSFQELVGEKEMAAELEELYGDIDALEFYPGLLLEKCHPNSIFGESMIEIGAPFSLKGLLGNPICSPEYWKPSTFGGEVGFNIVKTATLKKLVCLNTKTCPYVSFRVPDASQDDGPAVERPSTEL

Row | Compound | IC50 [1] | IC50 [2] | IC50 [3]
1 | Cc1cc(C)c2c(CSc3nnc(CSc4nc5cc(Cl)ccc5o4)o3)cc(=O)oc2c1 | 26.98 mg/L (≈ 55.5 µM) | 27.2 µM | 505 µM
2 | Cc1cc(C)c2c(CSc3nnc(CSc4nc5ccccc5o4)o3)cc(=O)oc2c1 | 33.41 mg/L (≈ 74 µM) | 55.4 µM | 1120 µM
3 | O=c1cc(CSc2nnc(CSc3nc4ccccc4o3)o2)c2c(ccc3ccccc32)o1 | 45.86 mg/L (≈ 96.8 µM) | 51.9 µM | 226 µM
4 | COc1ccc2oc(=O)cc(CSc3nnc(CSc4nc5cc(Cl)ccc5o4)o3)c2c1 | 52.85 mg/L (≈ 108 µM) | 91.3 µM | 1180 µM
5 | Cc1ccc2c(CSc3nnc(CSc4nc5ccccc5o4)o3)cc(=O)oc2c1 | 49.87 mg/L (≈ 114 µM) | 54.3 µM | 199 µM
6 | Cc1cccc(Nc2ccccc2C(=O)O)c1C [MEFENAMIC ACID] | – | 104 µM | 772 µM
7 | Cc1ccc2c(CSc3nnc(CSc4nc5cc(Cl)ccc5o4)o3)cc(=O)oc2c1 | 27.73 mg/L (≈ 58.8 µM) | 29 µM | 308 µM
8 | O=c1cc(CSc2nnc(CSc3nc4ccccc4o3)o2)c2ccc3ccccc3c2o1 | 23.71 mg/L (≈ 50.1 µM) | 27.1 µM | 919 µM
9 | O=C1O[C@H]([C@@H](O)CO)C(O)=C1O [ASCORBIC ACID] | 25.74 mg/L (≈ 146 µM) | – | –
10 | COc1ccc2oc(=O)cc(CSc3nnc(CSc4nc5ccccc5o4)o3)c2c1 | 63.09 mg/L (≈ 139 µM) | 72.6 µM | 230 µM

Next, values leading:

Row | IC50 [1] | IC50 [2] | IC50 [3] | Compound
11 | 48.69 mg/L (≈ 103 µM) | 115 µM | 437 µM | Cc1ccc2oc(=O)cc(CSc3nnc(CSc4nc5cc(Cl)ccc5o4)o3)c2c1
12 | 23.95 mg/L (≈ 47.1 µM) | 22.3 µM | 558 µM | O=c1cc(CSc2nnc(CSc3nc4cc(Cl)ccc4o3)o2)c2ccc3ccccc3c2o1
13 | 26.78 mg/L (≈ 52.7 µM) | 34.8 µM | 642 µM | O=c1cc(CSc2nnc(CSc3nc4cc(Cl)ccc4o3)o2)c2c(ccc3ccccc32)o1
14 | 24.04 mg/L (≈ 54.9 µM) | 45.6 µM | 562 µM | Cc1ccc2oc(=O)cc(CSc3nnc(CSc4nc5ccccc5o4)o3)c2c1
